Screening results from PubChem.
Fh CTSL1 inh: Fasciola hepatica cathepsin L1 inhibitors, primary screen, counter-screen for PFM18AAP inhibitor project, biochemical, QFRET, fluorogenic peptide substrate | inhibition, % at 5.96 µM | recombinant F. hepatica cathepsin L1, Z-Leu-Arg-MCA fluorescence | 0.49% of 300,000 active;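 active = inhibition above the mean of all tested compounds plus 3 SD, set per screening campaign, cut at about 17% in these data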;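 also: 0% = plate median of test compound wells and 100% = 1 µM Z-Phe-Ala-diazomethylketone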
Neddylation inh: inhibitors of cullin neddylation, primary screen, biochemical, TR-FRET, uHTS, NAE and Ubc12; inhibition, % at 25 µM; 0.58% of 360,000 active; NEDD8-conjugating enzyme Ubc12 (Homo sapiens) + NEDD8-activating enzyme E1 regulatory …; in the data active = inhibition above about 36%
UBC9 SUMO inh: inhibitors of in vitro SUMOylation cascade, primary screen, biochemical, HTRF, uHTS; SUMO-conjugating enzyme UBC9 (Homo sapiens), P63279; HTRF SUMOylation assay, SAE1/SAE2 + UBC9; inhibition, % at 35 µM; 0.36% of 290,000 active; AID 2006, 2009; in the data active = inhibition above about 50%, passing the limit was not always enough
Target sequence (P63279 whole entry, looked up): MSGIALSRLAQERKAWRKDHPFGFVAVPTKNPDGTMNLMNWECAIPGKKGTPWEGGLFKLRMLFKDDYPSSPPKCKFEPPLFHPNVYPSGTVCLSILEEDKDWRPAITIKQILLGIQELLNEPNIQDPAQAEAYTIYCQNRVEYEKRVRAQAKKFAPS
UCH37 DUB inh: inhibitors of human UCH37 deubiquitinase, primary screen, biochemical, Ub-AMC cleavage, fluorescence. purified proteasome/UCH37. inhibition, % (no concentration beside the values). 0.33% of 330,000 active. Ubiquitin carboxyl-terminal hydrolase isozyme L5 (Homo sapiens), Q9Y5K5;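 active = mean inhibition over replicate wells above about 20%, limit read from the data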;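 also: 0% = compound-free wells with enzyme and 100% = wells lacking proteasome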
Target sequence (Q9Y5K5 whole entry, looked up): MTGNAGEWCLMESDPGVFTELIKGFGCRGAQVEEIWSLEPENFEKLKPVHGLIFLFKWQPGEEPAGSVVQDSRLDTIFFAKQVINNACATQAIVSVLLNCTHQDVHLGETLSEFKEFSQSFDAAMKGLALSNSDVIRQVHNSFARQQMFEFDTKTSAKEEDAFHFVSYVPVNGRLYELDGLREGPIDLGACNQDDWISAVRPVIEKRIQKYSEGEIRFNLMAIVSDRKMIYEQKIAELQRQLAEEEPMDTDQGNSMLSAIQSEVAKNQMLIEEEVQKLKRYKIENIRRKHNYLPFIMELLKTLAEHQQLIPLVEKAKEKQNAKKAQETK
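Material: Human UCH37 enzyme supplied as purified proteasome complex | Schedule: 30 min preincubation with enzyme, 25 min cleavage at room temperature | Detection: AMC fluorescence 355/460 nm | Measure: % inhibition of Ub-AMC cleavage fluorescence | Controls: Wells without proteasome as full block, compound-free enzyme plus substrate as uninhibited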
An asterisk follows results filed as active; i = inactive; . = no result given. This is a sample that favours compounds with a hit; in the whole collection about 1.4% have one here.

SMILES | Fh CTSL1 inh | Neddylation inh | UBC9 SUMO inh | UCH37 DUB inh
CC(=O)c1cccc(NC(=O)CON=C2CCCc3nonc32)c1 | . | . | . | 1.3
COc1cnc(-c2ccccc2)nc1Oc1ccc(Cl)cc1C | 18.6* | 7.1 | -1.4 | -1.2
Cc1cc(C(C)(C)C)ccc1OCCCCN1CCCC1 | -4.9 | 1.6 | 2.3 | 3.1
CC(=O)N(\C=C/C=C/C=C1\Sc2ccccc2C1=O)c1ccccc1 | 0.4 | -30.7 | 69.3* | 5.2
CCCCOc1ccc(/C=C/C(=O)Nc2ccc(C(N)=O)cc2)cc1 | 3.2 | 20.4 | 50.9* | -7.4
N#C/C(=C\c1ccncc1)c1nc2c(s1)CCCC2 | 1.7 | 56.6* | 45.2 | -120.6
CCCc1cc(Nc2cccc(OC)c2)n2ncnc2n1 | 18.1* | 2.6 | 12.0 | 0.4
CC(C)(C)NC(=O)NC(=O)COC(=O)CNC(=O)c1cccc(F)c1 | 4.7 | 5.0 | -10.3 | 4.3
N#C/C(=C/c1ccc(N2CCCCC2)o1)C(=O)Nc1ccc2ccccc2c1 | . | -369.5 | 9.4 | 3.2
COc1ccccc1-c1nc(C#N)c(N2CCN(Cc3ccccc3)CC2)o1 | 2.8 | 45.6* | 12.2 | -11.2
CCOC(=O)C1CCN(c2cc3c(cc2NC(=O)c2ccccc2Cl)n(C)c(=O)n3C)CC1 | 4.7 | . | 24.8 | 0.7
Clc1ccc(-c2nc(N3CCOCC3)nc3ccccc23)cc1 | 0.0 | 44.4* | 4.8 | -81.8
Cc1nc2ccccc2c(=O)n1/N=C/c1ccncc1 | 18.4* | 2.8 | 13.3 | .
CN1CC=C2C(C#N)=C(N)C(C#N)(C#N)[C@H](c3ccoc3)[C@H]2C1 | 5.0 | 34.4 | 87.5* | -71.7
CCOC(=O)C1=C(C)N[C@@]2(O)c3ccccc3C(=O)[C@@]12O | -0.7 | -5.1 | 18.3 | 18.0
CC(C)Nc1ccc(C(CC(N)=O)NC(=O)Cc2ccc(Br)cc2)cc1[N+](=O)[O-] (stereo not given) | -8.8 | -41.0 | 11.8 | -1.1
Cc1c(C)c2c(C)nn(-c3ccccc3)c2[nH]c1=O | 0.5 | 6.2 | 3.6 | 0.3
Cc1ccc(NC(=O)/C(C#N)=C/c2cn(CC(=O)NCc3ccco3)c3ccccc23)cc1C | 0.5 | . | 62.4* | -58.0
Cc1ccc[n+](/C(=C\C(=C=[N-])C#N)C(=O)c2ccc(Cl)cc2)c1 | 6.1 | -18.2 | 18.1 | 21.5*
Cc1ccc(-n2c(=O)[nH]c3c(C(N)=O)nc(C(C)C)nc32)cc1 | 0.8 | 11.1 | 24.7 | 1.1
Cn1c(=O)c2c(-c3ccccc3)n(-n3cnnc3)cc2n(C)c1=O | 24.6* | -1.6 | 34.5 | 0.3
O=C(CCCN1C(=O)/C(=C/c2ccco2)SC1=S)Nc1cccc(C(=O)O)c1 | -1.2 | 8.8 | 64.4* | 9.5
Cc1nc2nc(CCNS(=O)(=O)c3ccc(Cl)cc3)cn2nc1C | 30.1* | . | 38.6 | .
CCCNC(=O)C(Cc1cccc(Cl)c1)NC(=O)c1ccc(C#N)cc1 (stereo not given) | . | -19.8 | . | 26.9*
O=C(NCCN1CCN(c2ccccc2)CC1)c1cccn2c(=O)c3ccccc3nc12 | -4.6 | 30.7 | 4.6 | -30.0
SMILES | Fh CTSL1 inh | Neddylation inh | UBC9 SUMO inh | UCH37 DUB inh
Cc1ccc(/C=C/C(=O)NCc2cccs2)o1 | 37.5* | -5.4 | 3.7 | 3.7
COc1ccc(C2N(Cc3ccccc3)CC(=O)N2N=C(C)c2ccccc2)cc1 (stereo not given) | . | . | . | 1.5
CC1=NN(c2ccccc2)C(=O)/C1=C\c1ccc(Oc2ccc([N+](=O)[O-])cc2[N+](=O)[O-])cc1 | -3.3 | -19.6 | 94.6* | 6.5
Cc1c(C(Cc2ccccc2)=NO)c2ccccc2n1C | . | . | . | 0.3
S=C(NCC1CC1)NN=Cc1ccccc1Cl | . | . | . | 7.0
CC(=O)Nc1ccc2nc3ccccc3nc2c1 | -1.0 | 32.8 | 92.4* | .
Cc1nc(C(F)(F)F)c(C(=O)NN=C(N)c2cccnc2)s1 | . | . | . | 5.2
O=C(NN=Cc1cc(Br)cs1)c1ccc2c(c1)OCCO2 | . | . | . | 3.9
CC(=O)Nc1ccc(-c2nc3ccc(NC(C)=O)cc3o2)cc1 | 5.2 | . | 50.6* | i
CCO/C=C1\N=C(c2ccc(F)cc2)OC1=O | 36.3* | -0.1 | -10.0 | 11.5
CCC(C(=O)Oc1c(C(C)C)cccc1C(C)C)c1ccccc1 (stereo not given) | . | -24.6 | . | 32.6*
Cc1cc(NN=Cc2ccncc2)c([N+](=O)[O-])cc1[N+](=O)[O-] | . | . | . | 7.8
Nc1ccc(N2CCOCC2)c2nonc12 | 32.5* | -29.1 | 98.9* | 16.3
CCc1ccccc1NC(=O)CSc1nnc([C@@H](N)Cc2ccccc2)o1 | 68.1* | 9.1 | 16.9 | 2.2
CCCN(C(=O)CCCSc1nc2ccccc2[nH]1)c1c(N)n(Cc2ccccc2)c(=O)[nH]c1=O | 19.0* | 3.6 | . | -1.2
Cc1cccc(CCN2C(N(C)C)=NC[C@@H]2CC(C)C)c1 | -4.8 | -4.3 | . | 33.5*
CCOc1cc(N2CCOCC2)c(OCC)cc1NC(=O)CN1C(=O)NC(C)(C2CC2)C1=O (stereo not given) | 36.8* | 0.6 | -10.9 | 6.0
CCNC(=S)NN=Cc1ccc(C#N)cc1 | . | . | . | 6.9
CCOc1c(Cl)cc(C=NNC(N)=S)cc1OC | . | . | . | 6.6
Cc1[nH]n(-c2ccccc2)c(=O)c1N=Nc1nccs1 | 5.6 | -104.9 | 2.7 | 20.7*
CCN1CCN(C(=O)/C=C/c2ccc(C(C)C)cc2)CC1 | 16.8* | 5.8 | . | 2.2
CCCCCNC(=O)C(c1ccc(-c2ccccc2)cc1)n1c(=O)c(-c2ccccc2)nc2ccccc21 (stereo not given) | . | -53.3 | . | .
CC(C(=O)Nc1ccc(C(=O)O)c(O)c1)N1C(=O)/C(=C\c2ccco2)SC1=S (stereo not given) | -0.4 | -2.2 | 57.0* | 19.2
Cc1ccc(S(=O)(=O)NN=Cc2ccc(OCC(=O)NC(C)C)cc2)cc1 | . | . | . | 28.0*
c1ccc(CNc2c3ccccc3nc3ccccc23)cc1 | -1.5 | 30.5 | -1.5 | -5.6
CCN(CC)C(=O)CSc1nc2ncccc2[nH]1 | 18.6* | 4.3 | 10.5 | 2.5
O=C(COc1coc(CN2CCc3ccccc32)cc1=O)N1CCCCC1 | 21.5* | -0.4 | . | 0.0
CCCc1cc(=O)n2[nH]c(NCc3ccc(OC)c(OC)c3)nc2n1 | -3.2 | -0.1 | -1.6 | 2.9
O=C(/C=C/c1ccccc1)NC(NC(=S)Nc1cccc(Cl)c1)C(Cl)(Cl)Cl (stereo not given) | 18.0* | 2.6 | 33.6 | 3.1
